Measurements as given in ChEMBL document CHEMBL4732148 (Eur J Med Chem, 2021).
Active and inactive are the calls of the source. The calls are words filed in the database; no cut-off is given here.

Tests used:
Hepatitis C virus [1] = experiment: Synergistic antiviral activity against HCV infected in human Huh-7 cells assessed as reduction in viral replication measured after 48 hrs in presence of NS5A inhibitor daclatasvir. by luciferase reporter gene assay; assay type: functional, organism-based; details: Hepacivirus hominis
Method in brief: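 Replicon Huh7 cells treated 48 h with compound across 0.001–10,000 nM, each series at a fixed daclatasvir level from 0.005–0.025 nM. Luciferase read as above. A, B and C from the fits gave compound IC50 at each daclatasvir concentration, and these were plotted on an isobologram.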

Hepatitis C virus [2] = experiment: Antiviral activity against HCV infected in human Huh-7 cells assessed as reduction in viral replication measured after 48 hrs by luciferase reporter gene assay; assay type: functional, organism-based, Hepacivirus hominis; details: Huh-7, 48 h
Method in brief: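 Replicon-bearing Huh7 cells seeded at 10,000/well and allowed to attach for 24 h at 37 °C. Triplicate biological wells then treated 48 h with compound in DMEM, 10% FBS, 0.5% DMSO final. Bright-Glo luminescence expressed relative to untreated cells. IC50 from a four-parameter logistic fit.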

HepG2 = experiment: Cytotoxicity against human HepG2 cells assessed as reduction in cell viability measured after 96 hrs by celltiter-glo assay; assay type: functional; details: read-out: TC50 (the source's name)
Hepatitis C virus [3] = experiment: Ratio of IC50 for antiviral activity against HCV infected in human Huh-7 cells assessed as reduction in viral replication preincubated for 2 hrs followed by replacement with fresh culture medium and measured after 46 hrs by luciferase reporter gene assay to IC50 for antiviral activity against HCV infected in human Huh-7 cells assessed as reduction in viral replication measured after 48 hrs by …; assay type: functional, Hepacivirus hominis
[4] = Ratio of IC50 for antiviral activity against HCV infected in human Huh-7 cells in presence of esterase inhibitor bis-p-nitrophenyl phosphate to antiviral activity against HCV infected in human Huh-7 cells in absence of esterase inhibitor bis-p-nitrophenyl phosphate; assay type: functional, Hepacivirus hominis
Hepatitis C virus [5] = experiment: Synergistic antiviral activity against HCV infected in human Huh-7 cells assessed as reduction in viral replication measured after 48 hrs in presence of NS5B inhibitor PSI-6130. by luciferase reporter gene assay; assay type: functional, organism-based; details: Hepacivirus hominis
Hepatitis C virus [6] = experiment: Antiviral activity against HCV infected in human Huh-7 cells assessed as reduction in viral replication at 25 to 1000 nM measured after 48 hrs in presence of deoxycytidine by luciferase reporter gene assay; assay type: functional, organism-based; details: Hepacivirus hominis, dose 25-1000 nM
Method in brief: (§1)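 Huh7 cells carrying an HCV luciferase replicon, grown in DMEM with 10% FBS and G418. Cells treated 48 h continuously with compound at 25–1,000 nM, either alone or together with 50 µM cytidine or 2′-deoxycytidine. Luciferase activity read in lysates. Three biological replicates, SD.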

[7] = Ratio of gemcitabine TC50 to test compound TC50 for cytotoxicity against human MCF7 cells assessed as reduction in cell viability; assay type: cell-based
Hepatitis C virus [8] = experiment: Antiviral activity against HCV infected in human Huh-7 cells assessed as reduction in viral replication measured after 48 hrs in presence of esterase inhibitor bis-p-nitrophenyl phosphate by luciferase reporter gene assay; assay type: functional, organism-based, Hepacivirus hominis; details: Huh-7, 48 h
[9] = Stability in pH 1 aqueous buffer assessed as parent compound remaining at 200 uM measured after 4 hrs by UV spectrophotometry; assay type: physicochemical; details: read-out: Stabilty
Method in brief: (§2)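 Compound diluted to […] in aqueous buffers at pH 1.0, 2.0, 4.0, 6.0 or 8.0 and held 4 h at 40 °C. Intact prodrug separated by reverse-phase HPLC. 260 nm peak area after incubation compared with untreated prodrug, giving % remaining.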

[10] = Stability in pH 8 aqueous buffer assessed as parent compound remaining at 200 uM measured after 4 hrs by UV spectrophotometry; assay type: physicochemical; details: read-out: Stabilty; method in brief: as §2
Hepatitis C virus [11] = experiment: Antiviral activity against HCV infected in human Huh-7 cells assessed as reduction in viral replication at 500 nM measured after 24 to 30 hrs by luciferase reporter gene assay; assay type: functional, Hepacivirus hominis; design: scale not given: the % may be the effect or the level left; details: time 24-30 hrs
Method in brief: (§3)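 Huh7 luciferase replicon cells treated with 500 nM compound or mock for up to 48 h. Cells were lysed at various times and the lysates snap-frozen in liquid nitrogen. All lysates were then assayed for luciferase together.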

Hepatitis C virus [12] = experiment: Antiviral activity against HCV infected in human Huh-7 cells assessed as reduction in viral replication measured after 48 hrs in presence of human carboxylesterase 1/2 inhibitor benzil by luciferase reporter gene assay; assay type: functional, organism-based, Hepacivirus hominis; details: Huh-7, 48 h
Method in brief: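 Huh7 cells carrying an HCV luciferase-reporter replicon, grown with 10% FBS and G418, were seeded at 10,000 cells/well and left 24 h to attach. Three biological replicates were treated with graded compound in DMEM/10% FBS/0.5% DMSO with benzil present, for 48 h at 37 °C. Bright-Glo luciferase was read, and IC50 came from a four-parameter logistic fit.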

[13] = Ratio of gemcitabine TC50 to test compound TC50 for cytotoxicity against human BXPC-3 cells assessed as reduction in cell viability; assay type: cell-based
[14] = Toxicity in human Huh-7 cells assessed as reduction in cell viability measured after 96 hrs by celltiter-glo assay; assay type: cell-based; details: read-out: TC50
[15] = Cytotoxicity against HEK293 cells assessed as reduction in cell viability measured after 96 hrs by celltiter-glo assay; assay type: cell-based; details: human, read-out: TC50
[16] = Cytotoxicity against human BXPC-3 cells assessed as reduction in cell viability measured after 96 hrs by celltiter-glo assay; assay type: cell-based; details: read-out: TC50
Hepatitis C virus [17] = experiment: Antiviral activity against HCV infected in human Huh-7 cells assessed as reduction in viral replication preincubated for 2 hrs followed by replacement with fresh culture medium and measured after 46 hrs by luciferase reporter gene assay; assay type: functional, organism-based, Hepacivirus hominis
Method in brief: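 HCV luciferase-replicon Huh7 cells were seeded at 10,000 cells/well and allowed 24 h to attach. Three biological replicates were exposed to graded compound in DMEM/10% FBS/0.5% DMSO for 2 h only, then the medium was replaced with fresh growth medium for 46 h at 37 °C.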

[18] = Cytotoxicity against human MCF7 cells assessed as reduction in cell viability measured after 96 hrs by celltiter-glo assay; assay type: cell-based; details: read-out: TC50
[19] = Cytotoxicity against human Huh-7 cells assessed as reduction in cell viability measured after 48 hrs by celltiter-glo assay; assay type: cell-based; details: read-out: TC50
Hepatitis C virus [20] = experiment: Antiviral activity against HCV infected in human Huh-7 cells assessed as reduction in viral replication at 500 nM measured after 36 hrs by luciferase reporter gene assay; assay type: functional, organism-based; details: Hepacivirus hominis; method in brief: as §3
[21] = Stability in pH 6 aqueous buffer assessed as parent compound remaining at 200 uM measured after 4 hrs by UV spectrophotometry; assay type: physicochemical; details: read-out: Stabilty; method in brief: as §2
Hepatitis C virus [22] = experiment: Antiviral activity against HCV infected in human Huh-7 cells assessed as reduction in viral replication at 500 nM measured after 48 hrs by luciferase reporter gene assay; assay type: functional, organism-based; details: Hepacivirus hominis; method in brief: as §3
Hepatitis C virus [23] = experiment: Antiviral activity against HCV infected in human Huh-7 cells assessed as reduction in viral replication at 25 to 1000 nM measured after 48 hrs in presence of cytidine by luciferase reporter gene assay; assay type: functional, organism-based; details: Hepacivirus hominis, dose 25-1000 nM; method in brief: as §1
[24] = Ratio of IC50 for antiviral activity against HCV infected in human Huh-7 cells in presence of human carboxylesterase 1/2 inhibitor benzil to antiviral activity against HCV infected in human Huh-7 cells in absence of human carboxyesterases1/2 inhibitor benzil; assay type: functional, Hepacivirus hominis
[25] = Prodrug conversion assessed as human carboxylesterase 1/2-mediated gemcitabine release measured after 1 hr by HPLC analysis; assay type: ADME
[26] = Stability in pH 4 aqueous buffer assessed as parent compound remaining at 200 uM measured after 4 hrs by UV spectrophotometry; assay type: physicochemical; details: read-out: Stabilty; method in brief: as §2
[27] = Stability in pH 2 aqueous buffer assessed as parent compound remaining at 200 uM measured after 4 hrs by UV spectrophotometry; assay type: physicochemical; details: read-out: Stabilty; method in brief: as §2
[28] = Cytotoxicity against human Huh-7 cells assessed as reduction in cell viability measured after 48 hrs in presence of ENT1 inhibitor NBTI […]; assay type: cell-based; details: with NBTI (ENT1 inhibitor; concentration not stated), read-out: TC50
Hepatitis C virus [29] = experiment: Antiviral activity against HCV infected in human Huh-7 cells assessed as reduction in viral replication at 500 nM measured within 6 hrs by luciferase reporter gene assay; assay type: functional, Hepacivirus hominis; design: scale not given: the % may be the effect or the level left; details: time hrs <=6; method in brief: as §3

## COc1cc(C(=O)Nc2ccn([C@@H]3O[C@H](CO)[C@@H](O)C3(F)F)c(=O)n2)cc(OC)c1OC
Hepatitis C virus [1]
  Activity: Active
Hepatitis C virus [2]
  IC50: 49.3 nM
HepG2
  CC50: 1700 nM
Hepatitis C virus [3]
  Ratio IC50: 56
[4]
  Ratio IC50: 1.6
Hepatitis C virus [5]
  Activity: Active
Hepatitis C virus [6]
  Activity: inactive
[7]
  selectivity ratio: ≤ 24
Hepatitis C virus [8]
  IC50: 81 nM
[9]
  remaining at 4 h, 200 µM: 86%
[10]
  remaining at 4 h, 200 µM: 82.7%
Hepatitis C virus [11]
  Activity: 50%
Hepatitis C virus [12]
  IC50: 125 nM
[13]
  selectivity ratio: ≤ 620
[14]
  CC50 at 96 h: 5.1 µM
[15]
  CC50 at 96 h: 1300 nM
[16]
  CC50 at 96 h: 1800 nM
Hepatitis C virus [17]
  IC50: 2800 nM
[18]
  CC50 at 96 h: 570 nM
[19]
  CC50 at 48 h: 490 µM
Hepatitis C virus [20]
  Activity: Active
[21]
  remaining at 4 h, 200 µM: 99.5%
Hepatitis C virus [22]
  Activity: Active
Hepatitis C virus [23]
  Activity: inactive
[24]
  Ratio IC50: 2.5
[25]
  Drug metabolism: Metabolite_Detected
[26]
  remaining at 4 h, 200 µM: 98.6%
[27]
  remaining at 4 h, 200 µM: 87%
[28]
  CC50 at 48 h: 398 µM

## Nc1ccn([C@@H]2O[C@H](CO)[C@@H](O)C2(F)F)c(=O)n1 [GEMCITABINE]
Hepatitis C virus [2]
  IC50: 58 nM
HepG2
  CC50: 310 nM
Hepatitis C virus [6]
  Activity: inactive
[9]
  remaining at 4 h, 200 µM: 79%
[10]
  remaining at 4 h, 200 µM: 100%
[14]
  CC50 at 96 h: 3.4 µM
[15]
  CC50 at 96 h: 560 nM
[16]
  CC50 at 96 h: 2.9 nM
Hepatitis C virus [17]
  IC50: 170 nM
[18]
  CC50 at 96 h: 67 nM
[21]
  remaining at 4 h, 200 µM: 100%
Hepatitis C virus [29]
  Activity: 50%
Hepatitis C virus [23]
  Activity: inactive
[26]
  remaining at 4 h, 200 µM: 98%
[27]
  remaining at 4 h, 200 µM: 88%
[28]
  CC50 at 48 h: > 500 µM
